In ChEMBL document CHEMBL2346575, “Potential CRF1R PET imaging agents: 1-fluoroalkylsubstituted 5-halo-3-(arylamino)pyrazin-2(1H)-ones” (Bioorg Med Chem Lett, 2013):

Tests used:
[1] = system: Cerebellum; assay: Drug uptake in rat cerebellum after 30 mins; assay type: ADME, tissue-based; details: in vivo, 0.5 h
[2] = system: Cortex; assay: Drug uptake in rat cortex after 30 mins; assay type: ADME, tissue-based; details: in vivo, 0.5 h
[3] = Metabolic stability in baboon after 9 mins; assay type: ADME, organism-based, Papio; details: in vivo, read-out: Stability
[4] = biological target: T1, Corticotropin-releasing factor receptor 1 (Rattus norvegicus, UniProt P35353); assay: Displacement of [125I]-o-CRF from CRF1 receptor in rat frontal cortex homogenate after 2 hrs by gamma counting; assay type: tissue-based
T1 sequence (P35353 whole entry): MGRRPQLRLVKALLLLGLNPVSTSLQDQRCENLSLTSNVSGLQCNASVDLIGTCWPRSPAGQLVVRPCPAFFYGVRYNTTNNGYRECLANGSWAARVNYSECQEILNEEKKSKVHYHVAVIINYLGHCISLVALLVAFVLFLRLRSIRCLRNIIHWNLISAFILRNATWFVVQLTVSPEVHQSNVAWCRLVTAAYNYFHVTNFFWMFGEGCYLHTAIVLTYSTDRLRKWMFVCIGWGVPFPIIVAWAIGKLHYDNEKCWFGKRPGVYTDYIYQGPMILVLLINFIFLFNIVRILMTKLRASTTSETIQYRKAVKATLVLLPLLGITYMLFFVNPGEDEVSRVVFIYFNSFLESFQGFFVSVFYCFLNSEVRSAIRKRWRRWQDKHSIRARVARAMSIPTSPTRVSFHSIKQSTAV
In short: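 Rat frontal cortex, thawed in 50 mM HEPES (pH 7.0 at 23 °C) with 10 mM MgCl2, 2 mM EGTA and protease inhibitors, then homogenized, spun twice at 32,000×g for 30 min and stored at -70 °C. Membranes (25 µg/well) incubated with 150 pM 125I-o-CRF and test drug, 2 h at 21 °C. Filtered on PEI-treated GF/B, washed with cold PBS/0.01% Triton X-100. Nonspecific binding with 1 µM DMP696.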

[5] = Lipophilicity, log D of the compound in octanol-phosphate buffer at pH 7.4 after 30 to 40 mins by shake flask method; assay type: physicochemical
In short: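 Phosphate buffer (25 mM, pH ~7.4) and octanol were pre-saturated overnight. Sample (1.0 mg) in 1 mL octanol added to 50 mL octanol-saturated buffer, shaken hard 30–40 min, then left until the layers separated. Each phase analyzed twice by HPLC.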

[6] = Metabolic stability in baboon after 13 mins; assay type: ADME, organism-based, Papio; details: in vivo, read-out: Stability
[7] = Drug uptake in rat pituitary gland; assay type: ADME, tissue-based; details: in vivo

SMILES	IC50 [4]	logD [5]	also measured
COCCN(CCOC)c1nc(C)nc2c(-c3ccc([76Br])cc3Cl)c(C)nn12			Drug uptake [1]: 0.29 % ID/g; Drug uptake [2]: 0.32 % ID/g
CCCN(CCC)c1cc(C)nc2c(-c3ccc(N(C)[11CH3])nc3)c(C)nn12			remaining at 0.15 h [3]: 50%
COc1cc(Cl)c(Nc2nc(Cl)cn([C@@H](COCCF)C3CC3)c2=O)c(Cl)c1	0.6 nM	4	
Cc1cc(C#N)cc(C)c1Nc1nc(Cl)cn([C@@H](COCCF)C2CC2)c1=O	7.4 nM	3.4	
N#Cc1cc(Cl)c(Nc2nc(Cl)cn([C@@H](COCCF)C3CC3)c2=O)c(Cl)c1	5 nM	3.6	
COc1cc(Cl)c2c(c1)CCN2c1nc(Cl)cn([C@@H](COCCF)C2CC2)c1=O	3.2 nM	4	
COc1cc(C)c(Nc2nc(Cl)cn([C@@H](CF)C3CC3)c2=O)cc1C	1.1 nM	4.5	
COCCN(CCO[11CH3])c1cc(C)nc2c(-c3ccc(N(C)C)nc3)c(C)nn12 [[11C]DMP696]			remaining at 13 min [6]: 50%
CCN(CCCC[18F])c1nc(C)nc2c1c(C)cn2-c1c(C)cc(C)cc1C [[18F]FBPPA]			Drug uptake [7]: 5.59%

Continued, in another order:

IC50 [4]	logD [5]	SMILES	also measured
0.46 nM	4.6	COc1cc(C)c(Nc2nc(Cl)cn([C@@H](COCCF)C3CC3)c2=O)cc1C	
0.46 nM	4.1	COc1cc(Cl)c(Nc2nc(Br)cn([C@@H](COCCF)C3CC3)c2=O)c(Cl)c1	
7.7 nM	3.4	COc1cc(Cl)c(Nc2nc(C#N)cn([C@@H](COCCF)C3CC3)c2=O)c(Cl)c1	
19 nM	3.3	COc1nc(Cl)nc(C)c1Nc1nc(Cl)cn([C@@H](COCCF)C2CC2)c1=O	
14 nM	3.4	COc1nc(Cl)nc(C)c1Nc1nc(Br)cn([C@@H](COCCF)C2CC2)c1=O	
4.5 nM	3.7	Cc1cc(C#N)cc(Cl)c1Nc1nc(Cl)cn([C@@H](COCCF)C2CC2)c1=O	
> 1000 nM	4.6	N#Cc1cc(F)c(Nc2nc(Cl)cn([C@@H](COCCF)C3CC3)c2=O)cc1F	
0.61 nM	4.2	COc1cc(C)c(Nc2nc(C)cn([C@@H](CF)C3CC3)c2=O)cc1C	
4.7 nM	4.1	COc1nc(C)c(Nc2nc(C)cn([C@@H](CF)C3CC3)c2=O)cc1C	
53 nM	2.9	COc1nc(C)c(Nc2nc(Cl)cn(C(CCF)C3CC3)c2=O)c(OC)n1 (racemic)	
